Test [1] relates to Mycobacterium tuberculosis. Briefly: Antibacterial activity against Mycobacterium tuberculosis H37Rv at 50 uM under iron-replete condition after 10 to 14 days by broth microdilution method. The class given is functional, organism-based.
The subject of test [2] is Mycobacterium tuberculosis. Briefly: Antibacterial activity against Mycobacterium tuberculosis H37Rv under iron-deficient condition after 10 to 14 days by broth microdilution method. The format is functional. In outline: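 M. tuberculosis H37Rv broth microdilution in iron-deficient GAST (GAS medium without ferric ammonium citrate, pH 6.6). Compounds were added from DMSO stocks, with isoniazid as positive control and DMSO as negative control. Initial density was 10^4–10^5 cells/assay at 37 °C. Growth was read as OD620 at 10–14 days, when controls reached OD620 0.2–0.3. MIC was determined in triplicate.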

Values after ≈ are worked out from the molar mass of the structure shown. Active and inactive are the calls of the source. The calls are words filed in the database; no cut-off is given here.

Turning to `Nc1nc(-c2ccccc2)cc2c1nnn2[C@@H]1O[C@H](COS(=O)(=O)NC(=O)c2ccccc2O)[C@@H](O)[C@H]1O`, the outcome in test [1] was inactive. This compound showed a minimum inhibitory concentration (MIC) in test [2] of 25 µM (≈ 13.6 µg/mL).

For the compound `Nc1nc(-c2ccc(C(F)(F)F)cc2)cc2c1nnn2[C@@H]1O[C@H](COS(=O)(=O)NC(=O)c2ccccc2O)[C@@H](O)[C@H]1O`, in test [1], the outcome was inactive. For the same compound, the MIC in test [2] is more than 50 µM.

Turning to `COc1ccc2cc(-c3cc4c(nnn4[C@@H]4O[C@H](COS(=O)(=O)NC(=O)c5ccccc5O)[C@@H](O)[C@H]4O)c(N)n3)ccc2c1`, the result in test [1] was inactive. Moreover, in test [2], the MIC is 19 µM (≈ 11.8 µg/mL).

`Cc1ccc(-c2cc3c(nnn3[C@@H]3O[C@H](COS(=O)(=O)NC(=O)c4ccccc4O)[C@@H](O)[C@H]3O)c(N)n2)cc1`: in test [1], the outcome was inactive. In addition, the lowest concentration to inhibit growth in test [2] (MIC) was 25 µM (≈ 13.9 µg/mL).

As for `Nc1nc(-c2ccc3ccccc3c2)cc2c1nnn2[C@@H]1O[C@H](COS(=O)(=O)NC(=O)c2ccccc2O)[C@@H](O)[C@H]1O`, in test [1], the result was inactive. Besides, the lowest concentration to inhibit growth in test [2] (MIC) was 12.5 µM (≈ 7.41 µg/mL).

As for `Nc1nc(-c2ccc(F)cc2)cc2c1nnn2[C@@H]1O[C@H](COS(=O)(=O)NC(=O)c2ccccc2O)[C@@H](O)[C@H]1O`, the result in test [1] was inactive. The same compound came in with an MIC in test [2] of 19 µM (≈ 10.6 µg/mL).

These data come from ChEMBL document CHEMBL3813633, “2-Aryl-8-aza-3-deazaadenosine analogues of 5'-O-[N-(salicyl)sulfamoyl]adenosine: Nucleoside antibiotics that block siderophore biosynthesis in Mycobacterium tuberculosis” (Bioorg Med Chem, 2016).
